pEC50: −log10 of the molar value.
What was measured:
F9 = assay: Ability to induce differentiation of mouse F9 embryonal carcinoma cells.; assay type: functional; conditions: read-out: ED50 (the source's name)
In short: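 Mouse F9 embryonal carcinoma cells grown at 1 × 10^5 cells/mL for 4 days with or without retinoid at 10^-7 to 10^-11 M. Harvest fluid mixed with 0.13 μM plasminogen, 0.3 mM H-D-Val-Leu-Lys-p-NA, 0.1% Tween 80 and fibrinogen fragments in Tris·HCl pH 7.5. Incubated 4 h at 25 °C, p-nitroaniline read at 405 nm. Triplicate mean absorbances plotted semilog against molarity; ED50 taken at midpoint between maximal and minimal absorbance.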

Gallus gallus = species on record: Gallus gallus; assay: Relative percent binding to cellular retinoic acid binding protein (CRABP) in chick embryo skin.
In short: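 Competition of unlabeled retinoid with [3H]retinoic acid for binding to CRABP from chick embryo skin. Inhibition caused by a 100-fold molar excess of unlabeled retinoic acid defined as 100%.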

Row | RA (Gallus gallus) | SMILES | pEC50 (F9)
1 | 0% | CCNC(=O)\C(C(=O)OCC)=C(C)/C=C/C=C(C)/C=C/C1=C(C)CCCC1(C)C | 8.22
2 | 90% | CCOC(=O)/C(C(=O)O)=C(C)/C=C/C=C(C)/C=C/C1=C(C)CCCC1(C)C | 9.00
3 | 0% | CCNC(=O)/C(C(=O)OCC)=C(C)/C=C/C=C(C)/C=C/C1=C(C)CCCC1(C)C | 8.22
4 | 65% | CC(/C=C/C=C(C)/C=C/C1=C(C)CCCC1(C)C)=C(C(=O)O)C(=O)O | 9.30
5 | 55% | CCNC(=O)\C(C(=O)O)=C(C)/C=C/C=C(C)/C=C/C1=C(C)CCCC1(C)C | 9.22
6 | 0% | CCOC(=O)C(C(=O)OCC)=C(C)/C=C/C=C(C)/C=C/C1=C(C)CCCC1(C)C | 8.35
7 | 55% | CCNC(=O)/C(C(=O)O)=C(C)/C=C/C=C(C)/C=C/C1=C(C)CCCC1(C)C | 9.30
8 | 100% | CC1=C(/C=C/C(C)=C/C=C/C(C)=C/C(=O)O)C(C)(C)CCC1 [TRETINOIN] | 10.00
9 | 100% | CC1=C(/C=C/C(C)=C/C=C/C(C)=C\C(=O)O)C(C)(C)CCC1 [ISOTRETINOIN] | 9.52
